Activity calls are given as the source filed them. The rule behind the calls is not given here.
Assays:
[1] = Cytotoxicity against human SEM cells assessed as growth inhibition after 72 hrs by MTT assay; assay type: functional, cell-based
[2] = test system: CCRF-CEM; assay: Cytotoxicity against human CEM cells assessed as growth inhibition after 72 hrs by MTT assay; assay type: functional, cell-based
[3] = test system: MCF7; assay: Cytotoxicity against human MCF7 cells assessed as growth inhibition after 72 hrs by MTT assay; assay type: functional, cell-based; conditions: MCF7, 72 h
[4] = test system: LoVo; assay: Cytotoxicity against human LoVo cells assessed as growth inhibition after 72 hrs by MTT assay; assay type: functional, cell-based
[5] = test system: HT-29; assay: Cytotoxicity against human HT-29 cells assessed as growth inhibition after 72 hrs by MTT assay; assay type: functional, cell-based; conditions: HT-29, 72 h
[6] = test system: HeLa; assay: Cytotoxicity against human HeLa cells assessed as growth inhibition after 72 hrs by MTT assay; assay type: functional, cell-based
[7] = test system: Jurkat; assay: Cytotoxicity against human Jurkat cells assessed as growth inhibition after 72 hrs by MTT assay; assay type: functional, cell-based
[8] = biological target: Tubulin (Bos taurus) (UniProt Q6B856+Q862L2+Q862F3); assay: Inhibition of bovine brain tubulin polymerization at 20 uM by turbidimetry
Method in brief: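 Purified bovine brain tubulin (10 μM) preincubated with compound in glutamate buffer at 30 °C, cooled to 0 °C, GTP added, then warmed to 30 °C in cuvettes; assembly followed turbidimetrically; concentrations up to 20 μM.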

[9] = Cytotoxicity against human CEM/VBL100 cells assessed as growth inhibition after 72 hrs by MTT assay; assay type: functional, cell-based; conditions: CEM/VBL100, 72 h

SMILES: C=C(Br)C(=O)Nc1cccc(/C=C/C(=O)Nc2ccc(OC)c(OC)c2)c1
- IC50 [1]: 0.003 µM
- IC50 [2]: 0.021 µM
- IC50 [3]: 2.8 µM
- IC50 [4]: 0.15 µM
- IC50 [5]: 1.9 µM
- IC50 [6]: 0.56 µM
- IC50 [7]: 0.19 µM
- inhibition [8]: inactive

SMILES: C=C(Br)C(=O)Nc1cccc(/C=C/C(=O)Nc2cccc(F)c2)c1
- IC50 [1]: 0.62 µM
- IC50 [2]: 26 µM
- IC50 [3]: 3.3 µM
- IC50 [4]: 1 µM
- IC50 [5]: 4.6 µM
- IC50 [6]: 1.2 µM
- IC50 [7]: 1 µM

SMILES: COc1cccc(/C=C/C(=O)Nc2cc(OC)c(OC)c(OC)c2)c1
- IC50 [1]: 18.2 µM
- IC50 [2]: 23.4 µM
- IC50 [3]: 27 µM
- IC50 [4]: 43 µM
- IC50 [5]: 44.1 µM
- IC50 [6]: 16.5 µM
- IC50 [7]: 12.5 µM

SMILES: C=C(Br)C(=O)Nc1cccc(/C=C/C(=O)Nc2ccc(Cl)cc2)c1
- IC50 [1]: 1.19 µM
- IC50 [2]: 0.46 µM
- IC50 [3]: 11 µM
- IC50 [4]: 5.9 µM
- IC50 [5]: 7.9 µM
- IC50 [6]: 2.8 µM
- IC50 [7]: 2.6 µM

SMILES: C=C(Br)C(=O)Nc1cccc(/C=C/C(=O)Nc2ccc(F)c(F)c2)c1
- IC50 [1]: 0.09 µM
- IC50 [2]: 0.013 µM
- IC50 [3]: 2.69 µM
- IC50 [4]: 0.54 µM
- IC50 [5]: 8.7 µM
- IC50 [6]: 1.9 µM
- IC50 [7]: 0.55 µM
- inhibition [8]: inactive

SMILES: CC[C@]1(O)C[C@@H]2CN(CCc3c([nH]c4ccccc34)[C@@](C(=O)OC)(c3cc4c(cc3OC)N(C)[C@H]3[C@@](O)(C(=O)OC)[C@H](OC(C)=O)[C@]5(CC)C=CCN6CC[C@]43[C@@H]65)C2)C1 [VINBLASTINE]
- IC50 [9]: 0.021 µM

SMILES: C=C(Br)C(=O)Nc1cccc(/C=C/C(=O)Nc2cc(OC)cc(OC)c2)c1
- IC50 [1]: 0.04 µM
- IC50 [2]: 0.011 µM
- IC50 [3]: 3 µM
- IC50 [4]: 1.21 µM
- IC50 [5]: 3.6 µM
- IC50 [6]: 2.2 µM
- IC50 [7]: 0.98 µM

SMILES: C=C(Br)C(=O)Nc1cccc(/C=C/C(=O)Nc2ccc(F)cc2)c1
- IC50 [1]: 8.4 µM
- IC50 [2]: 16.6 µM
- IC50 [3]: 13.6 µM
- IC50 [4]: 4.8 µM
- IC50 [5]: 36.6 µM
- IC50 [6]: 16.8 µM
- IC50 [7]: 6.2 µM

SMILES: C=C(Br)C(=O)Nc1cccc(/C=C/C(=O)Nc2ccccc2)c1
- IC50 [1]: 1.1 µM
- IC50 [2]: 0.19 µM
- IC50 [3]: 27.3 µM
- IC50 [4]: 3.9 µM
- IC50 [5]: 16.6 µM
- IC50 [6]: 7.3 µM
- IC50 [7]: 5 µM

SMILES: C=C(Br)C(=O)Nc1cccc(/C=C/C(=O)Nc2ccc(OC)cc2)c1
- IC50 [1]: 0.07 µM
- IC50 [2]: 0.026 µM
- IC50 [3]: 2.5 µM
- IC50 [4]: 0.55 µM
- IC50 [5]: 2.3 µM
- IC50 [6]: 0.79 µM
- IC50 [7]: 0.47 µM
- inhibition [8]: inactive

SMILES: C=C(Br)C(=O)Nc1cccc(/C=C/C(=O)Nc2ccc(SC(F)(F)F)cc2)c1
- IC50 [1]: 12.7 µM
- IC50 [2]: 15.3 µM
- IC50 [3]: 30.1 µM
- IC50 [4]: 29.3 µM
- IC50 [5]: 39.8 µM
- IC50 [6]: 19 µM
- IC50 [7]: 30.1 µM

SMILES: C=C(Br)C(=O)Nc1cccc(/C=C/C(=O)Nc2ccc(OCC)cc2)c1
- IC50 [1]: 0.18 µM
- IC50 [2]: 0.098 µM
- IC50 [3]: 5.5 µM
- IC50 [4]: 0.85 µM
- IC50 [5]: 3.4 µM
- IC50 [6]: 2 µM
- IC50 [7]: 0.93 µM

SMILES: C=C(Br)C(=O)Nc1cccc(/C=C/C(=O)NCc2ccc(C)cc2)c1
- IC50 [1]: 1.3 µM
- IC50 [2]: 0.55 µM
- IC50 [3]: 2.2 µM
- IC50 [4]: 1.9 µM
- IC50 [5]: 2.7 µM
- IC50 [6]: 1.7 µM
- IC50 [7]: 0.74 µM

SMILES: C=C(Br)C(=O)Nc1ccc(/C=C/C(=O)Nc2ccc(OC)cc2)cc1
- IC50 [1]: 0.08 µM
- IC50 [2]: 0.022 µM
- IC50 [3]: 3 µM
- IC50 [4]: 0.06 µM
- IC50 [5]: 3.1 µM
- IC50 [6]: 1.6 µM
- IC50 [7]: 1.4 µM

SMILES: C=C(Br)C(=O)Nc1cccc(/C=C/C(=O)Nc2ccc(OC(F)(F)F)cc2)c1
- IC50 [1]: 19.3 µM
- IC50 [2]: 13 µM
- IC50 [3]: 43.3 µM
- IC50 [4]: 30.3 µM
- IC50 [5]: 61.2 µM
- IC50 [6]: 29 µM
- IC50 [7]: 30.3 µM

SMILES: C=C(Br)C(=O)Nc1cccc(/C=C/C(=O)Nc2cccc3ccccc23)c1
- IC50 [1]: 0.83 µM
- IC50 [2]: 1.8 µM
- IC50 [3]: 2.8 µM
- IC50 [4]: 1.16 µM
- IC50 [5]: 6.5 µM
- IC50 [6]: 1.4 µM
- IC50 [7]: 0.68 µM

SMILES: C=C(Br)C(=O)Nc1cccc(/C=C/C(=O)Nc2ccc(C)cc2)c1
- IC50 [1]: 0.19 µM
- IC50 [2]: 0.27 µM
- IC50 [3]: 2.5 µM
- IC50 [4]: 1.5 µM
- IC50 [5]: 1.2 µM
- IC50 [6]: 1.5 µM
- IC50 [7]: 0.24 µM

SMILES: COc1cc(NC(=O)/C=C/c2cccc(N)c2)cc(OC)c1OC
- IC50 [1]: 2.81 µM
- IC50 [2]: 40.9 µM
- IC50 [3]: 55.4 µM
- IC50 [4]: 45.2 µM
- IC50 [5]: 63.1 µM
- IC50 [6]: 53.1 µM
- IC50 [7]: 43.3 µM

SMILES: COc1cc(NC(=O)/C=C/c2cccc(OCc3ccccc3)c2)cc(OC)c1OC
- IC50 [1]: 8.5 µM
- IC50 [2]: 17.3 µM
- IC50 [3]: 2.4 µM
- IC50 [4]: 21.7 µM
- IC50 [5]: 3.6 µM
- IC50 [6]: 2.2 µM
- IC50 [7]: 3.5 µM

SMILES: COc1cccc2c1C(=O)c1c(O)c3c(c(O)c1C2=O)C[C@@](O)(C(=O)CO)C[C@@H]3O[C@H]1C[C@H](N)[C@H](O)[C@H](C)O1 [DOXORUBICIN]
- IC50 [4]: 0.09 µM

SMILES: C=C(Br)C(=O)Nc1cccc(/C=C/C(=O)Nc2cc(OC)c(OC)c(OC)c2)c1
- IC50 [1]: 0.018 µM
- IC50 [2]: 0.059 µM
- IC50 [3]: 1.8 µM
- IC50 [4]: 0.14 µM
- IC50 [5]: 2.3 µM
- IC50 [6]: 0.88 µM
- IC50 [7]: 0.29 µM
- inhibition [8]: inactive

Reference: ChEMBL document CHEMBL3286242, “Design, synthesis and biological evaluation of arylcinnamide hybrid derivatives as novel anticancer agents” (Eur J Med Chem, 2014)
